Reference: PubChem BioAssay
The source made the active and inactive calls.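 How the source made its calls: active means GFP response above 150% of the DMSO control; inconclusive means fewer than 70 events counted in any yeast strain; inactive means the rest.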

test: LAP4-GFP expression modulators in yeast, confirmation, cell-based, cherry picks, flow cytometry, mother/daughter gates (AID 2271);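 further: ratio of sample to DMSO plate mean so 100% equals DMSO level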; conditions: S. cerevisiae LAP4-GFP strain, 3 h, at 10 µM, stronger effect = higher value, 100 means same as DMSO control
Procedure, shortened: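 System: Alexa 633-stained baker's yeast GFP-fusion strain / Medium: synthetic complete (SC) yeast growth medium / Doses: compound at 10 µM, single point / Times: 3 h treatment at 30 °C with rotation / Detection: HT flow cytometry, GFP fluorescence channel / Benchmarks: DMSO-only negative wells, rapamycin 400 ng/mL positive wells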

With `O=C(Nc1cccnc1)c1ccc(-c2ccc(Cl)cc2)o1` as the compound, how does the GFP response relative to DMSO read?
Its GFP response relative to DMSO is 101% (inactive).

Which GFP response relative to DMSO does the source give for `Oc1c(N=Nc2ccccn2)ccc2ccccc12` here?
The GFP response relative to DMSO was 95.3% (inactive).

With `Cc1cccn2c(=O)c3cc(C(=O)NCCc4ccccc4)c(=N)n(CCCn4ccnc4)c3nc12` as the compound, how does the GFP response relative to DMSO read?
Its GFP response relative to DMSO is 96.5% (inactive).

Which GFP response relative to DMSO does the source give for `Cc1ccc(CS(=O)(=O)c2ncc(Cl)c(C(=O)Nc3nnc(C(C)C)s3)n2)cc1` here?
The GFP response relative to DMSO was 108% (inactive).

Which GFP response relative to DMSO does the source give for `Oc1ccc2ccccc2c1N=Nc1nccs1` here?
The GFP response relative to DMSO was 163% (active).

With `Oc1c(CN2CCN(c3ccc(F)cc3)CC2)cc(Cl)c2cccnc12` as the compound, how does the GFP response relative to DMSO read?
Its GFP response relative to DMSO is 264% (active).

With `Oc1ccc(Br)cc1/C=N/Nc1ccccn1` as the compound, how does the GFP response relative to DMSO read?
The GFP response relative to DMSO was 263% (active).

Which GFP response relative to DMSO does the source give for `O=C(/C=C/Sc1ncn[nH]1)c1ccc(Cl)cc1` here?
Its GFP response relative to DMSO is 213% (active).

With `C/C(=N\Nc1ncnc2sc(C)c(C)c12)c1ccccn1` as the compound, how does the GFP response relative to DMSO read?
Its GFP response relative to DMSO is 434% (active).

With `CC(=O)Nc1ccc(Nc2cc(C)nc3c(-c4ccc(Cl)cc4)c(C)nn23)cc1` as the compound, how does the GFP response relative to DMSO read?
Its GFP response relative to DMSO is 94.1% (inactive).

Which GFP response relative to DMSO does the source give for `O=C1C=CC(=O)N1c1ccc(N2CCCCC2)cc1` here?
The GFP response relative to DMSO was 220% (active).

With `CCn1c(/C=C/c2ccc([N+](=O)[O-])o2)nc2ccccc2c1=O` as the compound, how does the GFP response relative to DMSO read?
The GFP response relative to DMSO was 347% (active).

With `COc1ccc(C(=O)NC(=S)NNC(=O)CCc2ccccc2)cc1` as the compound, how does the GFP response relative to DMSO read?
Its GFP response relative to DMSO is 188% (active).

For `Cc1ccc(-c2noc(CCC(=O)Nc3ccccc3C)n2)cc1`, which GFP response relative to DMSO is on record?
The GFP response relative to DMSO was 111% (inactive).

For `Nc1c(C(=O)c2cccs2)sc2nsc(SCCN3CCCCC3)c12`, which GFP response relative to DMSO is on record?
The GFP response relative to DMSO was 142% (inactive).

For `Cc1[nH]c(-c2ccccn2)nc(=S)c1Cl`, which GFP response relative to DMSO is on record?
The GFP response relative to DMSO was 303% (active).

Which GFP response relative to DMSO does the source give for `CCCCC(=O)O[C@]1(C(=O)CO)CC[C@H]2[C@@H]3CCC4=CC(=O)CC[C@]4(C)[C@H]3[C@@H](O)C[C@@]21C` here?
The GFP response relative to DMSO was 101% (inactive).

For `Nc1ccccc1SC(C[N+](=O)[O-])c1ccccc1` (stereo not given), which GFP response relative to DMSO is on record?
Its GFP response relative to DMSO is 173% (active).

For `N/C(=N\OC(=O)c1ccccc1Cl)c1ccc(Cl)cc1`, which GFP response relative to DMSO is on record?
The GFP response relative to DMSO was 135% (inactive).

With `Cc1[nH][nH]c(=O)c1C(c1ccc(-c2ccc(Cl)cc2)o1)c1c(C)[nH][nH]c1=O` as the compound, how does the GFP response relative to DMSO read?
The GFP response relative to DMSO was 188% (active).

For `Cc1ccc(/C=C2/C(=O)ON=C2c2ccccc2)o1`, which GFP response relative to DMSO is on record?
The GFP response relative to DMSO was 250% (active).

Which GFP response relative to DMSO does the source give for `C[n+]1ccc(/C=C/c2c[nH]c3ccccc23)cc1` here?
Its GFP response relative to DMSO is 143% (inactive).

Which GFP response relative to DMSO does the source give for `Cc1cc(O)c(C(=O)/C=C/c2c(F)c(F)c(F)c(F)c2F)c(=O)o1` here?
The GFP response relative to DMSO was 152% (active).

For `Cc1cc(O)ccc1NC(=O)c1ccccc1`, which GFP response relative to DMSO is on record?
Its GFP response relative to DMSO is 96.7% (inactive).

For `CCOc1ccc(Nc2ccc(C(=O)O)cc2[N+](=O)[O-])cc1`, which GFP response relative to DMSO is on record?
Its GFP response relative to DMSO is 101% (inactive).

Which GFP response relative to DMSO does the source give for `O=C1C=CC(=O)N1c1cccc(-c2ccccc2)c1` here?
Its GFP response relative to DMSO is 220% (active).

Which GFP response relative to DMSO does the source give for `Cc1cccc(C)c1NC(=O)C(Cl)C(=O)c1ccccc1` (stereo not given) here?
Its GFP response relative to DMSO is 241% (active).

Which GFP response relative to DMSO does the source give for `O=C(NC(=S)NNC(=O)c1cnccn1)c1ccc(F)cc1` here?
The GFP response relative to DMSO was 259% (active).

Which GFP response relative to DMSO does the source give for `CCCc1[nH]nc2c1C(c1ccccc1OC)C(C#N)=C(N)O2` (stereo not given) here?
The GFP response relative to DMSO was 116% (inactive).

For `CCCNC(=O)COC(=O)c1ccc(S(=O)(=O)N2CCCC2)cc1`, which GFP response relative to DMSO is on record?
The GFP response relative to DMSO was 94.9% (inactive).

With `CC(C)(C)C(=O)NC(=S)NNC(=O)c1ccc(-c2ccccc2)cc1` as the compound, how does the GFP response relative to DMSO read?
The GFP response relative to DMSO was 228% (active).

Which GFP response relative to DMSO does the source give for `O=C1Oc2ccccc2C(=O)/C1=C/c1ccccc1O` here?
The GFP response relative to DMSO was 394% (active).

With `O=C(Nc1ccccc1)c1nnsc1S(=O)(=O)c1ccc(Cl)cc1` as the compound, how does the GFP response relative to DMSO read?
Its GFP response relative to DMSO is 164% (active).

With `CCCc1cc(NCc2ccccn2)n2nc(C)c(-c3ccccc3)c2n1` as the compound, how does the GFP response relative to DMSO read?
Its GFP response relative to DMSO is 172% (active).

With `Cc1cc(C)nc(S/C=C/C(=O)c2ccccc2)n1` as the compound, how does the GFP response relative to DMSO read?
Its GFP response relative to DMSO is 169% (active).

Which GFP response relative to DMSO does the source give for `Cc1nn2c(NCc3ccccn3)c3c(nc2c1-c1ccccc1)CCC3` here?
Its GFP response relative to DMSO is 132% (inactive).

With `CC(NCCS(=O)(=O)c1ccc(Cl)cc1)c1cccc(Cl)c1` (stereo not given) as the compound, how does the GFP response relative to DMSO read?
Its GFP response relative to DMSO is 97.7% (inactive).

For `CCCOc1ccc(C(=O)NNC(=S)NC(=O)CC)cc1`, which GFP response relative to DMSO is on record?
Its GFP response relative to DMSO is 181% (active).

Which GFP response relative to DMSO does the source give for `O=C(c1ccc(Cl)c([N+](=O)[O-])c1)N1CCN(c2ccccc2)CC1` here?
Its GFP response relative to DMSO is 116% (inactive).

Which GFP response relative to DMSO does the source give for `O=C(c1ccc2c(c1)OCO2)N1CCN(c2ccccc2)CC1` here?
Its GFP response relative to DMSO is 96.7% (inactive).

same assay, conditions: S. cerevisiae LAP4-GFP strain, 3 h, measured here: daughter cell gate response, at 10 µM, stronger effect = higher value, 100 means same as DMSO control

With `O=C(Nc1cccnc1)c1ccc(-c2ccc(Cl)cc2)o1` as the compound, how does the GFP response relative to DMSO read?
Its GFP response relative to DMSO is 100%.

Which GFP response relative to DMSO does the source give for `Oc1ccc2ccccc2c1N=Nc1nccs1` here?
The GFP response relative to DMSO was 151%.

Which GFP response relative to DMSO does the source give for `Oc1c(CN2CCN(c3ccc(F)cc3)CC2)cc(Cl)c2cccnc12` here?
Its GFP response relative to DMSO is 253%.

For `Oc1ccc(Br)cc1/C=N/Nc1ccccn1`, which GFP response relative to DMSO is on record?
Its GFP response relative to DMSO is 222%.

Which GFP response relative to DMSO does the source give for `O=C(/C=C/Sc1ncn[nH]1)c1ccc(Cl)cc1` here?
Its GFP response relative to DMSO is 198%.

Which GFP response relative to DMSO does the source give for `CC(=O)Nc1ccc(Nc2cc(C)nc3c(-c4ccc(Cl)cc4)c(C)nn23)cc1` here?
The GFP response relative to DMSO was 92.8%.

Which GFP response relative to DMSO does the source give for `O=C1C=CC(=O)N1c1ccc(N2CCCCC2)cc1` here?
The GFP response relative to DMSO was 99.2%.

Which GFP response relative to DMSO does the source give for `CCn1c(/C=C/c2ccc([N+](=O)[O-])o2)nc2ccccc2c1=O` here?
Its GFP response relative to DMSO is 336%.

For `COc1ccc(C(=O)NC(=S)NNC(=O)CCc2ccccc2)cc1`, which GFP response relative to DMSO is on record?
The GFP response relative to DMSO was 173%.

With `Cc1ccc(-c2noc(CCC(=O)Nc3ccccc3C)n2)cc1` as the compound, how does the GFP response relative to DMSO read?
Its GFP response relative to DMSO is 104%.

For `Nc1c(C(=O)c2cccs2)sc2nsc(SCCN3CCCCC3)c12`, which GFP response relative to DMSO is on record?
Its GFP response relative to DMSO is 128%.

With `Cc1[nH]c(-c2ccccn2)nc(=S)c1Cl` as the compound, how does the GFP response relative to DMSO read?
The GFP response relative to DMSO was 215%.

Which GFP response relative to DMSO does the source give for `CCCCC(=O)O[C@]1(C(=O)CO)CC[C@H]2[C@@H]3CCC4=CC(=O)CC[C@]4(C)[C@H]3[C@@H](O)C[C@@]21C` here?
Its GFP response relative to DMSO is 101%.

For `Nc1ccccc1SC(C[N+](=O)[O-])c1ccccc1` (stereo not given), which GFP response relative to DMSO is on record?
The GFP response relative to DMSO was 170%.

For `N/C(=N\OC(=O)c1ccccc1Cl)c1ccc(Cl)cc1`, which GFP response relative to DMSO is on record?
Its GFP response relative to DMSO is 115%.

With `Cc1[nH][nH]c(=O)c1C(c1ccc(-c2ccc(Cl)cc2)o1)c1c(C)[nH][nH]c1=O` as the compound, how does the GFP response relative to DMSO read?
Its GFP response relative to DMSO is 179%.

For `C[n+]1ccc(/C=C/c2c[nH]c3ccccc23)cc1`, which GFP response relative to DMSO is on record?
Its GFP response relative to DMSO is 143%.

With `Cc1cc(O)c(C(=O)/C=C/c2c(F)c(F)c(F)c(F)c2F)c(=O)o1` as the compound, how does the GFP response relative to DMSO read?
Its GFP response relative to DMSO is 145%.

Which GFP response relative to DMSO does the source give for `Cc1cc(O)ccc1NC(=O)c1ccccc1` here?
The GFP response relative to DMSO was 92.8%.

Which GFP response relative to DMSO does the source give for `CCOc1ccc(Nc2ccc(C(=O)O)cc2[N+](=O)[O-])cc1` here?
The GFP response relative to DMSO was 99.1%.

With `Cc1cccc(C)c1NC(=O)C(Cl)C(=O)c1ccccc1` (stereo not given) as the compound, how does the GFP response relative to DMSO read?
The GFP response relative to DMSO was 168%.

With `O=C(NC(=S)NNC(=O)c1cnccn1)c1ccc(F)cc1` as the compound, how does the GFP response relative to DMSO read?
The GFP response relative to DMSO was 234%.

With `CCCNC(=O)COC(=O)c1ccc(S(=O)(=O)N2CCCC2)cc1` as the compound, how does the GFP response relative to DMSO read?
The GFP response relative to DMSO was 82.6%.

For `O=C1Oc2ccccc2C(=O)/C1=C/c1ccccc1O`, which GFP response relative to DMSO is on record?
The GFP response relative to DMSO was 246%.

With `O=C(Nc1ccccc1)c1nnsc1S(=O)(=O)c1ccc(Cl)cc1` as the compound, how does the GFP response relative to DMSO read?
Its GFP response relative to DMSO is 92.8%.

Which GFP response relative to DMSO does the source give for `Cc1cc(C)nc(S/C=C/C(=O)c2ccccc2)n1` here?
The GFP response relative to DMSO was 151%.

With `CC(NCCS(=O)(=O)c1ccc(Cl)cc1)c1cccc(Cl)c1` (stereo not given) as the compound, how does the GFP response relative to DMSO read?
The GFP response relative to DMSO was 96%.

For `CCCOc1ccc(C(=O)NNC(=S)NC(=O)CC)cc1`, which GFP response relative to DMSO is on record?
The GFP response relative to DMSO was 120%.

Which GFP response relative to DMSO does the source give for `O=C(c1ccc(Cl)c([N+](=O)[O-])c1)N1CCN(c2ccccc2)CC1` here?
Its GFP response relative to DMSO is 114%.

Which GFP response relative to DMSO does the source give for `O=C(c1ccc2c(c1)OCO2)N1CCN(c2ccccc2)CC1` here?
Its GFP response relative to DMSO is 104%.
